≈ marks a conversion by molar mass, not a printed value.
How the values were obtained:
Format in all cases: functional
Acinetobacter baumannii = assay: Antibacterial activity against SIM-1 expressing Acinetobacter baumannii isolate 170 after 18 to 24 hrs by two-fold broth microdilution assay
How it was run: (§1)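 CLSI two-fold broth microdilution. Compounds dissolved in DMSO, 10 mg/mL stock, serially diluted to 400–0.09 µg/mL in Mueller Hinton broth. Wells inoculated with 10^6 CFU/mL bacteria and incubated 18–24 h at 37 °C. 0.2 mg/mL INT added for 30 min. MIC taken as the lowest concentration with no visible growth or pink colour. Triplicate.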

[1] = test system: Stenotrophomonas maltophilia; assay: Antibacterial activity against […] expressing Stenotrophomonas maltophilia isolate 125 after 18 to 24 hrs by two-fold broth microdilution assay
How it was run: (§2)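 CLSI two-fold broth microdilution was used. Compounds were dissolved in DMSO, brought to 10 mg/mL in medium, then serially diluted in Mueller Hinton broth over 400–0.09 µg/mL. Overnight MHB cultures were diluted to 10^6 CFU/mL, and 10 µL was added per well. Plates were incubated 18–24 h at 37 °C, then 0.2 mg/mL INT was added for 30 min at 37 °C. MIC was the lowest concentration with no visible growth or pink colour, triplicate.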

Enterobacter cloacae [2] = assay: Antibacterial activity against TEM-1/CTX-M-15 expressing Enterobacter cloacae isolate 62 after 18 to 24 hrs by two-fold broth microdilution assay
Enterobacter cloacae [3] = assay: Antibacterial activity against CTX-15 expressing Enterobacter cloacae isolate 51 after 18 to 24 hrs by two-fold broth microdilution assay
Aeromonas hydrophila [4] = assay: Antibacterial activity against TEM-1/SHV-12 expressing Aeromonas hydrophila isolate 268 after 18 to 24 hrs by two-fold broth microdilution assay; how it was run: as §2
Escherichia coli [5] = assay: Antibacterial activity against TEM-1/SHV-12 expressing Escherichia coli isolate 237 after 18 to 24 hrs by two-fold broth microdilution assay; how it was run: as §1
Klebsiella pneumoniae [6] = assay: Antibacterial activity against TEM-1/SHV-12 expressing Klebsiella pneumoniae isolate 303 after 18 to 24 hrs by two-fold broth microdilution assay; how it was run: as §2
Enterobacter cloacae [7] = assay: Antibacterial activity against TEM-1/SHV-12 expressing Enterobacter cloacae isolate 306 after 18 to 24 hrs by two-fold broth microdilution assay
Kluyvera intermedia = assay: Antibacterial activity against TEM-1/SHV-12/[…] expressing Enterobacter intermedius isolate 243 after 18 to 24 hrs by two-fold broth microdilution assay; how it was run: as §2
Pseudomonas aeruginosa [8] = assay: Antibacterial activity against GIM-1 expressing Pseudomonas aeruginosa isolate 197 after 18 to 24 hrs by two-fold broth microdilution assay; how it was run: as §2
Aeromonas caviae [9] = assay: Antibacterial activity against TEM-1/CTX-M-15 expressing Aeromonas caviae isolate 260 after 18 to 24 hrs by two-fold broth microdilution assay; how it was run: as §2
Aeromonas caviae [10] = assay: Antibacterial activity against […] expressing Aeromonas caviae isolate 258 after 18 to 24 hrs by two-fold broth microdilution assay; how it was run: as §2
Escherichia coli [11] = assay: Antibacterial activity against […] expressing Escherichia coli isolate 4024 after 18 to 24 hrs by two-fold broth microdilution assay; how it was run: as §1
Escherichia coli [12] = assay: Antibacterial activity against […] expressing Escherichia coli isolate 235 after 18 to 24 hrs by two-fold broth microdilution assay; how it was run: as §1
Aspergillus fumigatus = assay: Antifungal activity against Aspergillus fumigatus FNSST 3833 assessed as diameter of zone of inhibition at 250 ug/disc after 72 hrs by disc diffusion method; settings: FNSST 3833, 72 h, read-out: DIZ
How it was run: (§3)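 Fungi were grown overnight at 30 °C in Sabouraud dextrose broth to 10^4 cfu/mL, and 100 µL was spread on Sabouraud dextrose agar. 6 mm discs carried 250 µg (25 µL of a 10 mg/mL stock in 96% ethanol), with ethanol as the negative control. Incubation was at 30 °C for 48 h (yeast) or 72 h (molds). Zone diameter was read including the disc, in triplicate, mean ± SE.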

Aeromonas hydrophila [13] = assay: Antibacterial activity against Aeromonas hydrophila FNSST 014 assessed as diameter of zone of inhibition at 250 ug/disc after 24 hrs by disc diffusion method; settings: FNSST 014, 24 h, read-out: DIZ
How it was run: (§4)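 Bacteria were grown overnight at 37 °C in TSB to about 10^6 cfu/mL, and 100 µL was spread on Mueller Hinton agar. Sterile 6 mm discs were each loaded with 25 µL of a 10 mg/mL stock in 96% ethanol, giving 250 µg/disc. Ethanol served as the negative control. Plates were incubated 24 h at 37 °C. Inhibition zone diameter was measured including the disc, in triplicate, as mean ± SE.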

Escherichia coli [14] = assay: Antibacterial activity against Escherichia coli FNSST 982 assessed as diameter of zone of inhibition at 250 ug/disc after 24 hrs by disc diffusion method; settings: FNSST 982, 24 h, read-out: DIZ; how it was run: as §4
Talaromyces funiculosus = assay: Antifungal activity against Penicillium funiculosum FNSST 3724 assessed as diameter of zone of inhibition at 250 ug/disc after 72 hrs by disc diffusion method; settings: FNSST 3724, 72 h, read-out: DIZ; how it was run: as §3
Candida albicans = assay: Antifungal activity against Candida albicans ATCC 10231 assessed as diameter of zone of inhibition at 250 ug/disc after 48 hrs by disc diffusion method; settings: ATCC 10231, 48 h, read-out: DIZ; how it was run: as §3
Enterococcus faecalis [15] = assay: Antibacterial activity against Enterococcus faecalis ATCC 29212 assessed as diameter of zone of inhibition at 250 ug/disc after 24 hrs by disc diffusion method; settings: ATCC 29212, 24 h, read-out: DIZ; how it was run: as §4
Staphylococcus aureus [16] = assay: Antibacterial activity against Staphylococcus aureus ATCC 25923 assessed as diameter of zone of inhibition at 250 ug/disc after 24 hrs by disc diffusion method; settings: ATCC 25923, 24 h, read-out: DIZ; how it was run: as §4
Bacillus cereus [17] = assay: Antibacterial activity against Bacillus cereus ATCC 11778 assessed as diameter of zone of inhibition at 250 ug/disc after 24 hrs by disc diffusion method; settings: ATCC 11778, 24 h, read-out: DIZ; how it was run: as §4
Pseudomonas aeruginosa [18] = assay: Antibacterial activity against Pseudomonas aeruginosa FNSST 982 after 18 to 24 hrs by two-fold broth microdilution assay; how it was run: as §2
Klebsiella pneumoniae [19] = assay: Antibacterial activity against Klebsiella pneumoniae FNSST 011 assessed as diameter of zone of inhibition at 250 ug/disc after 24 hrs by disc diffusion method; settings: FNSST 011, 24 h, read-out: DIZ; how it was run: as §4
Enterococcus faecalis [20] = assay: Antibacterial activity against Enterococcus faecalis ATCC 29212 after 18 to 24 hrs by two-fold broth microdilution assay; how it was run: as §2
Aeromonas hydrophila [21] = assay: Antibacterial activity against Aeromonas hydrophila FNSST 014 after 18 to 24 hrs by two-fold broth microdilution assay; how it was run: as §2
Escherichia coli [22] = assay: Antibacterial activity against Escherichia coli FNSST 982 after 18 to 24 hrs by two-fold broth microdilution assay; how it was run: as §2
Klebsiella pneumoniae [23] = assay: Antibacterial activity against Klebsiella pneumoniae FNSST 011 after 18 to 24 hrs by two-fold broth microdilution assay; how it was run: as §2
Clostridium perfringens [24] = assay: Antibacterial activity against Clostridium perfringens FNSST 4999 after 18 to 24 hrs by two-fold broth microdilution assay; how it was run: as §1
Bacillus cereus [25] = assay: Antibacterial activity against Bacillus cereus ATCC 11778 after 18 to 24 hrs by two-fold broth microdilution assay; how it was run: as §2
Staphylococcus aureus [26] = assay: Antibacterial activity against Staphylococcus aureus ATCC 25923 after 18 to 24 hrs by two-fold broth microdilution assay; how it was run: as §2
Clostridium perfringens [27] = assay: Antibacterial activity against Clostridium perfringens FNSST 4999 assessed as diameter of zone of inhibition at 250 ug/disc after 24 hrs by disc diffusion method; settings: FNSST 4999, 24 h, read-out: DIZ
How it was run: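 Disc diffusion per CLSI: 100 µL of 10^6 cfu/mL bacterial suspension spread on Mueller Hinton agar. 6 mm discs loaded with 25 µL of 10 mg/mL compound stock in 96% ethanol (250 µg/disc); ethanol as negative control. Incubated 24 h at 37 °C. Inhibition zone diameter measured in mm including the disc, triplicate, reported as mean ± SE.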

Pseudomonas aeruginosa [28] = assay: Antibacterial activity against Pseudomonas aeruginosa FNSST 982 assessed as diameter of zone of inhibition at 250 ug/disc after 24 hrs by disc diffusion method; settings: FNSST 982, 24 h, read-out: DIZ; how it was run: as §4

SMILES | MIC (Acinetobacter baumannii) [µg/mL] | MIC [1] [µg/mL] | MIC (Enterobacter cloacae [2]) [µg/mL] | MIC (Enterobacter cloacae [3]) [µg/mL] | MIC (Aeromonas hydrophila [4]) [µg/mL] | MIC (Escherichia coli [5]) [µg/mL] | MIC (Klebsiella pneumoniae [6]) [µg/mL] | MIC (Enterobacter cloacae [7]) [µg/mL] | MIC (Kluyvera intermedia) [µg/mL] | MIC (Pseudomonas aeruginosa [8]) [µg/mL] | MIC (Aeromonas caviae [9]) [µg/mL] | MIC (Aeromonas caviae [10]) [µg/mL] | MIC (Escherichia coli [11]) [µg/mL] | MIC (Escherichia coli [12]) [µg/mL] | zone of inhibition at 250 µg/disc (Aspergillus fumigatus) [mm] | zone of inhibition at 250 µg/disc (Aeromonas hydrophila [13]) [mm] | zone of inhibition at 250 µg/disc (Escherichia coli [14]) [mm] | zone of inhibition at 250 µg/disc (Talaromyces funiculosus) [mm] | zone of inhibition at 250 µg/disc (Candida albicans) [mm] | zone of inhibition at 250 µg/disc (Enterococcus faecalis [15]) [mm] | further results
C[C@@H](O)[C@H]1C(=O)N2C(C(=O)O)=C(S[C@@H]3CN[C@H](C(=O)N(C)C)C3)[C@H](C)[C@H]12 [MEROPENEM] | 16 (≈ 41.7 µM) | 128 (≈ 334 µM) | 0.5 (≈ 1.3 µM) | 0.25 (≈ 0.652 µM) | 0.06 (≈ 0.156 µM) | 1 (≈ 2.61 µM) | 0.12 (≈ 0.313 µM) | 0.25 (≈ 0.652 µM) | 0.12 (≈ 0.313 µM) | > 8 | 1 (≈ 2.61 µM) | 0.125 (≈ 0.326 µM) | 0.12 (≈ 0.313 µM) | 0.12 (≈ 0.313 µM) |  |  |  |  |  |  | 
O=C(O)c1cn(C2CC2)c2cc(N3CCNCC3)c(F)cc2c1=O [CIPROFLOXACIN] | 0.5 (≈ 1.51 µM) |  |  |  | 2 (≈ 6.04 µM) |  | 2 (≈ 6.04 µM) |  | 0.5 (≈ 1.51 µM) | > 4 | 1 (≈ 3.02 µM) | 0.5 (≈ 1.51 µM) |  |  |  |  |  |  |  |  | 
O/N=C/c1nccn1-c1ccc(F)cc1 |  |  |  |  |  |  |  |  |  |  |  |  |  |  | 15 | 15.3 | 14.8 | 18.6 | 18.9 | 12.2 | zone of inhibition at 250 µg/disc (Staphylococcus aureus [16]): 12.4 mm; zone of inhibition at 250 µg/disc (Bacillus cereus [17]): 14 mm; MIC (Pseudomonas aeruginosa [18]): 50 µg/mL (≈ 244 µM); zone of inhibition at 250 µg/disc (Klebsiella pneumoniae [19]): 10.3 mm; MIC (Enterococcus faecalis [20]): 25 µg/mL (≈ 122 µM); MIC (Aeromonas hydrophila [21]): 25 µg/mL (≈ 122 µM); MIC (Escherichia coli [22]): 25 µg/mL (≈ 122 µM); MIC (Klebsiella pneumoniae [23]): 100 µg/mL (≈ 487 µM); MIC (Clostridium perfringens [24]): 100 µg/mL (≈ 487 µM); MIC (Bacillus cereus [25]): 50 µg/mL (≈ 244 µM); MIC (Staphylococcus aureus [26]): 100 µg/mL (≈ 487 µM); zone of inhibition at 250 µg/disc (Clostridium perfringens [27]): 8.6 mm; zone of inhibition at 250 µg/disc (Pseudomonas aeruginosa [28]): 9.8 mm
CC(C)(O/N=C(\C(=O)N[C@@H]1C(=O)N2C(C(=O)[O-])=C(C[n+]3ccccc3)CS[C@H]12)c1csc(N)n1)C(=O)O [CEFTAZIDIME] | > 256 | 128 (≈ 234 µM) | > 256 | 16 (≈ 29.3 µM) | 64 (≈ 117 µM) | 8 (≈ 14.6 µM) | 128 (≈ 234 µM) | > 256 | 8 (≈ 14.6 µM) | 256 (≈ 468 µM) | 128 (≈ 234 µM) | 4 (≈ 7.32 µM) | 16 (≈ 29.3 µM) | 64 (≈ 117 µM) |  |  |  |  |  |  | 
Cc1ccc(-n2ccnc2/C=N/O)cc1 |  |  |  |  |  |  |  |  |  |  |  |  |  |  | 16.3 | 15.7 | 14.9 | 15.4 | 20.2 | 13.8 | zone of inhibition at 250 µg/disc (Staphylococcus aureus [16]): 18.5 mm; zone of inhibition at 250 µg/disc (Bacillus cereus [17]): 14.6 mm; MIC (Pseudomonas aeruginosa [18]): 50 µg/mL (≈ 248 µM); zone of inhibition at 250 µg/disc (Klebsiella pneumoniae [19]): 9.3 mm; MIC (Enterococcus faecalis [20]): 50 µg/mL (≈ 248 µM); MIC (Aeromonas hydrophila [21]): 25 µg/mL (≈ 124 µM); MIC (Escherichia coli [22]): 25 µg/mL (≈ 124 µM); MIC (Klebsiella pneumoniae [23]): 100 µg/mL (≈ 497 µM); MIC (Clostridium perfringens [24]): 100 µg/mL (≈ 497 µM); MIC (Bacillus cereus [25]): 50 µg/mL (≈ 248 µM); MIC (Staphylococcus aureus [26]): 32 µg/mL (≈ 159 µM); zone of inhibition at 250 µg/disc (Clostridium perfringens [27]): 12.6 mm; zone of inhibition at 250 µg/disc (Pseudomonas aeruginosa [28]): 10.9 mm

Source: ChEMBL document CHEMBL3091449, “Synthesis and antimicrobial profile of N-substituted imidazolium oximes and their monoquaternary salts against multidrug resistant bacteria” (2013)
